One test concerns Caco-2. The experiment in a line: Caco-2 cell permeability coefficient was determined after 120 min of incubation. It is filed as functional, cell-based. To be noted: Homo sapiens. A digest of the protocol: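 Caco-2 cells grown 21 days on permeable polycarbonate transwell filters; apparent permeability coefficient measured after 120 min incubation per a published method; total compound recovery calculated at end of experiment.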

The test system of a further test is L1210. The experiment in a line: In vitro cytotoxicity against L1210 murine leukemia cells after 48 hr of continuous exposure. Format: functional, cell-based. To be noted: Mus musculus, L1210, 48 h. The procedure, abridged: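 L1210 murine leukaemia cells (from NCI) under continuous drug exposure for 48 h; IC50 taken from dose–response curves, mean±SE of at least two experiments.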

Test [1] deals with Mus musculus. Nature of the test: Median survival time of mice injected with L1210 cells intraperitoneally versus untreated mice at an optimal (non toxic) dose of 12.5 mg/kg. Format: functional. To be noted: route intraperitoneal.
Test [2] has as its system Mus musculus. Nature of the test: Median survival time of mice injected with L1210 cells intravenously versus untreated mice at an optimal (non toxic) dose of 50 mg/kg. To be noted: route intravenous. It is filed as functional.
Test [3] concerns Mus musculus. Nature of the test: Median survival time of mice injected with L1210 cells intravenously versus untreated mice at an optimal (non toxic) dose of 100 mg/kg. To be noted: route intravenous. Format: functional.
Test [4] relates to Mus musculus. The experiment in a line: Median survival time of mice injected with L1210 cells intravenously versus untreated mice at an optimal (non toxic) dose of 25 mg/kg. To be noted: route intravenous. Format: functional.
Test [5] concerns Mus musculus. Nature of the test: Median survival time of mice injected with L1210 cells intravenously versus untreated mice at an optimal (non toxic) dose of 12.5 mg/kg. It is filed as functional. To be noted: route intravenous.

Usually Papp stands for a coefficient for how fast a substance crosses the barrier. The low end stands for poor permeation, the high end for ready permeation. Usually IC50 stands for the point on the concentration scale where inhibition reaches its midpoint. A low value points to greater potency in that assay. In general, T/C refers to the ratio of treated to control.

The structures appear in SMILES notation. Where only a bound is given, the exact number is not on record here.

The molecule `C=C(Br)C(=O)Nc1cc(C(=O)NCCC(=N)N)n(C)c1` registered a Papp in the test on Caco-2 of 0.69 ×10⁻⁶ cm/s. Further, in the test on L1210, the IC50 was more than 2500 nM.
Take `C=C(Br)C(=O)Nc1cc(C(=O)Nc2cc(C(=O)Nc3cc(C(=O)NCCC(=N)N)n(C)c3)n(C)c2)n(C)c1.Cl`: in the test with Caco-2, the Papp turned out to be 15.2 ×10⁻⁶ cm/s. Besides, the T/C in the test on Mus musculus [1] came to 175%.
In turn, `C=CC(=O)Nc1cc(C(=O)Nc2cc(C(=O)Nc3cc(C(=O)Nc4cc(C(=O)NCCC(=N)N)n(C)c4)n(C)c3)n(C)c2)n(C)c1` gave an IC50 with L1210 of 2000 nM.
Molecule `C=C(Br)C(=O)Nc1cc(C(=O)Nc2cc(C(=O)Nc3cc(C(=O)NCCN=C(N)N)n(C)c3)n(C)c2)n(C)c1` came in with an IC50 with L1210 of 27 nM.
With `C=C(Br)C(=O)Nc1ccc(F)cc1`, half-maximal inhibition in the test on L1210 (IC50) was put at 58.6 nM. This molecule also gave a T/C with Mus musculus [2] of 100%.
Turning to `C=C(F)C(=O)Nc1cc(C(=O)Nc2ccccc2)n(C)c1`, in the test on Caco-2, the Papp turned out to be 39.6 ×10⁻⁶ cm/s. Also, in the test with L1210, the IC50 was more than 5000 nM.
In the test on L1210, `C=C(Br)C(=O)Nc1cc(C(=O)Nc2cc(C(=O)Nc3cc(C(=O)Nc4cc(C(=O)NCCN=C(N)N)n(C)c4)n(C)c3)n(C)c2)n(C)c1` gave an IC50 of 1.8 nM.
Take `C=C(Br)C(=O)Nc1cc(C(=O)NCCC#N)n(C)c1`: in the test on L1210, inhibition was half-maximal at 51.9 nM (IC50). The T/C with Mus musculus [3] came to 100%.
`C=C(Br)C(=O)Nc1ccc(C(=N)N)cc1` returned a Papp in the test with Caco-2 of 3.9 ×10⁻⁶ cm/s. In addition, the IC50 in the test on L1210 was more than 5000 nM.
On to `C=C(Br)C(=O)Nc1ccc(N(C)C)cc1.Cl`, for which the IC50 with L1210 came out at 54 nM. In the test on Mus musculus [4], this molecule had a T/C of 100%.
`C=C(F)C(=O)Nc1cc(C(=O)Nc2cc(C(=O)Nc3cc(C(=O)Nc4cc(C(=O)NCCC(=N)N)n(C)c4)n(C)c3)n(C)c2)n(C)c1` had an IC50 in the test with L1210 of more than 800 nM.
Regarding `C=C(Br)C(=O)Nc1cc(C(=O)Nc2ccccc2)n(C)c1`, the Papp in the test on Caco-2 is 1.2 ×10⁻⁶ cm/s. In the test with L1210, this molecule had an IC50 of 43 nM. Further, in the test with Mus musculus [4], the T/C came out at 100%.
With `C=C(Br)C(=O)Nc1cc(C(=O)Nc2cc(C(=O)NCCC(=N)N)n(C)c2)n(C)c1`, in the test on Caco-2, the Papp worked out at 5.58 ×10⁻⁶ cm/s. In addition, in the test with L1210, half-maximal inhibition (IC50) was put at 1300 nM.
As for `C=C(Br)C(=O)Nc1cc(C(=O)Nc2cc(C(=O)Nc3cc(C(=O)Nc4cc(C(=O)NCCC(=N)N)n(C)c4)n(C)c3)n(C)c2)n(C)c1`, in the test with Caco-2, the Papp was found to be 38.2 ×10⁻⁶ cm/s.
Consider `C=C(Br)C(=O)Nc1ccccc1`, for which the IC50 with L1210 was found to be 36.8 nM. The molecule also came in with a T/C with Mus musculus [5] of 117%.
In the case of `C=C(Br)C(=O)Nc1cc(C(=O)Nc2cc(C(=O)NCCN=C(N)N)n(C)c2)n(C)c1`, the IC50 with L1210 was more than 500 nM.

The values are drawn from ChEMBL document CHEMBL1135125, “Cytotoxic alpha-bromoacrylic derivatives of low molecular weight” (Bioorg Med Chem Lett, 2002).
